Test results published in ChEMBL document CHEMBL1157246, “Cytotoxic isomalabaricane triterpenes from the marine sponge Rhabdastrella globostellata” (2006).
The source made the active and inactive calls. The rule behind the calls is not given here.

How the values were obtained:
HeLa [1] = assay: Cytotoxicity against human HeLa cells at 30 ug/mL after 72 hrs by MTT assay; assay type: functional, cell-based
Procedure, shortened: (§1)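 Exponentially growing cells (3750 per well) were exposed to samples from EtOH 96% stocks for 72 h at 37 °C in 5% CO2. MTT (20 µL of 5 mg/mL in PBS, pH 7.4) was added for 3 h 45 min, then formazan was released with DMSO and read at 520 nm. Survival % was taken relative to untreated cells, with media containing 0.1% EGMME/DMSO as controls. Assays were run in triplicate and repeated three times.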

L5178Y [2] = assay: Cytotoxicity against mouse L5178Y cells after 72 hrs by MTT assay; assay type: functional; procedure, shortened: as §1
L5178Y [3] = assay: Cytotoxicity against mouse L5178Y cells at 10 ug/mL after 72 hrs by MTT assay; assay type: functional; procedure, shortened: as §1
HeLa [4] = assay: Cytotoxicity against human HeLa cells at 3 ug/mL after 72 hrs by MTT assay; assay type: functional; procedure, shortened: as §1
PC-12 [5] = assay: Cytotoxicity against rat PC12 cells at 30 ug/mL after 72 hrs by MTT assay; assay type: functional, cell-based; procedure, shortened: as §1
PC-12 [6] = assay: Cytotoxicity against rat PC12 cells at 10 ug/mL after 72 hrs by MTT assay; assay type: functional; details: PC-12, 72 h; procedure, shortened: as §1
Saccharomyces cerevisiae [7] = assay: Antifungal activity against Saccharomyces cerevisiae after 24 hrs by agar diffusion assay; assay type: functional, organism-based
Procedure, shortened: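 S. cerevisiae was inoculated on YPD agar, and MeOH-dissolved compounds were applied on 5 mm disks. Inhibition zones were recorded after 24 h at 27 °C, with nystatin 5 µg as positive control.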

HeLa [8] = assay: Cytotoxicity against human HeLa cells at 10 ug/mL after 72 hrs by MTT assay; assay type: functional; procedure, shortened: as §1
L5178Y [9] = assay: Cytotoxicity against mouse L5178Y cells at 3 ug/mL after 72 hrs by MTT assay; assay type: functional; procedure, shortened: as §1
PC-12 [10] = assay: Cytotoxicity against rat PC12 cells at 3 ug/mL after 72 hrs by MTT assay; assay type: functional; details: PC-12, 72 h; procedure, shortened: as §1
Escherichia coli [11] = assay: Antibacterial activity against Escherichia coli DSM10290 at 10 ug after 24 hrs by agar diffusion assay; assay type: functional; details: read-out: IZ
Procedure, shortened: (§2)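 Disks (5 mm) impregnated with compound dissolved in MeOH were laid on LB agar plates seeded with B. subtilis DSM2109 or E. coli DSM10290. Inhibition zones were read after 24 h at 37 °C. Streptomycin and gentamycin, 5 µg each, served as positive controls.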

PC-12 [12] = assay: Cytotoxicity against rat PC12 cells after 72 hrs by MTT assay; assay type: functional; procedure, shortened: as §1
HeLa [13] = assay: Cytotoxicity against human HeLa cells after 72 hrs by MTT assay; assay type: functional; procedure, shortened: as §1
Saccharomyces cerevisiae [14] = assay: Antifungal activity against Saccharomyces cerevisiae at 5 ug after 24 hrs by agar diffusion assay; assay type: functional, organism-based
Procedure, shortened: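 Paper disks (5 mm diameter) loaded with test material dissolved in MeOH were placed on YPD agar plates inoculated with S. cerevisiae. After 24 h of incubation at 27 °C, the zone of inhibition (mm) was recorded.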

Bacillus subtilis [15] = assay: Antibacterial activity against Bacillus subtilis DSM2109 at 5 ug after 24 hrs by agar diffusion assay; assay type: functional; details: read-out: IZ; procedure, shortened: as §2
Escherichia coli [16] = assay: Antibacterial activity against Escherichia coli DSM10290 at 5 ug after 24 hrs by agar diffusion assay; assay type: functional; details: read-out: IZ; procedure, shortened: as §2
Bacillus subtilis [17] = assay: Antibacterial activity against Bacillus subtilis DSM2109 at 10 ug after 24 hrs by agar diffusion assay; assay type: functional; details: read-out: IZ; procedure, shortened: as §2

## CCOC(/C=C/C(C)=C/C=C/C(C)=C1/C(=O)C[C@H]2[C@@]3(C)CC[C@@H](OC(C)=O)[C@](C)(C(=O)O)[C@@H]3CC[C@]12C)C(C)(C)O (some centres not stated) [GLOBOSTELLATIC ACID J, K]
HeLa [1]
  Activity: inactive
L5178Y [2]
  ED50: 8.28 nmol
L5178Y [3]
  inhibition at 10 µg/mL: 100%
HeLa [4]
  inhibition at 3 µg/mL: 0%
PC-12 [5]
  Activity: inactive
PC-12 [6]
  inhibition at 10 µg/mL: 0%
Saccharomyces cerevisiae [7]
  Activity: inactive
HeLa [8]
  inhibition at 10 µg/mL: 0%
L5178Y [9]
  inhibition at 3 µg/mL: 24%
PC-12 [10]
  inhibition at 3 µg/mL: 0%

## CC(=O)O[C@@H]1CC[C@@]2(C)[C@@H](CC[C@]3(C)/C(=C(\C)C(=O)/C=C/C(C)=C/C=C/C(C)(C)O)C(=O)C[C@@H]23)[C@@]1(C)C(=O)O [GLOBOSTELLATIC ACIDS A]
HeLa [1]
  Activity: inactive
L5178Y [3]
  inhibition at 10 µg/mL: 100%
HeLa [4]
  inhibition at 3 µg/mL: 0%
PC-12 [5]
  Activity: inactive
PC-12 [6]
  inhibition at 10 µg/mL: 0%
Saccharomyces cerevisiae [7]
  Activity: inactive
HeLa [8]
  inhibition at 10 µg/mL: 0%
L5178Y [9]
  inhibition at 3 µg/mL: 100%
PC-12 [10]
  inhibition at 3 µg/mL: 0%

## CC(C)=CCC(O[C@H]1OC[C@@H](O)[C@@H](O)[C@H]1O)/C(C)=C/C=C/C(C)=C1\C(=O)C[C@H]2[C@@]3(C)CC[C@@H](O)C(C)(C)[C@@H]3CC[C@]12C (some centres not stated)
L5178Y [2]
  ED50: 2.4 nmol
L5178Y [3]
  inhibition at 10 µg/mL: 100%
HeLa [4]
  inhibition at 3 µg/mL: 26%
PC-12 [6]
  inhibition at 10 µg/mL: 54%
Saccharomyces cerevisiae [7]
  Activity: inactive
HeLa [8]
  inhibition at 10 µg/mL: 100%
Escherichia coli [11]
  zone of inhibition at 10 µg/disc: 12 mm
PC-12 [12]
  ED50: 27.63 nmol
HeLa [13]
  ED50: 8.14 nmol
L5178Y [9]
  inhibition at 3 µg/mL: 100%
PC-12 [10]
  inhibition at 3 µg/mL: 33%

## CC(=O)O[C@@H]1CC[C@@]2(C)[C@@H](CC[C@]3(C)/C(=C(C)/C=C/C=C(\C)C(CC=C(C)C)O[C@@H]4OC[C@H](O)[C@H](O)[C@@H]4O)C(=O)C[C@@H]23)C1(C)C (some centres not stated)
L5178Y [2]
  ED50: 0.22 nmol
L5178Y [3]
  inhibition at 10 µg/mL: 100%
HeLa [4]
  inhibition at 3 µg/mL: 0%
PC-12 [6]
  inhibition at 10 µg/mL: 38%
Saccharomyces cerevisiae [7]
  Activity: inactive
HeLa [8]
  inhibition at 10 µg/mL: 56%
PC-12 [12]
  ED50: 21.54 nmol
HeLa [13]
  ED50: 22.76 nmol
L5178Y [9]
  inhibition at 3 µg/mL: 100%
PC-12 [10]
  inhibition at 3 µg/mL: 0%

## NYSTATIN
Saccharomyces cerevisiae [14]
  inhibition zone (IZ): 12 mm

## CN[C@@H]1[C@H](O[C@H]2[C@H](O[C@H]3[C@H](O)[C@@H](O)[C@H](N=C(N)N)[C@@H](O)[C@@H]3N=C(N)N)O[C@@H](C)[C@]2(O)C=O)O[C@@H](CO)[C@H](O)[C@H]1O [STREPTOMYCIN]
Bacillus subtilis [15]
  zone of inhibition at 5 µg/disc: 20 mm
Escherichia coli [16]
  zone of inhibition at 5 µg/disc: 13 mm

## CC(/C=C/C(O)C(C)(C)O)=C\C=C\C(C)=C1\C(=O)C[C@H]2[C@@]3(C)CC[C@@H](O)[C@](C)(C(=O)O)[C@@H]3CC[C@]12C (some centres not stated) [GLOBOSTELLATIC ACID L, M]
L5178Y [2]
  ED50: 0.92 nmol
L5178Y [3]
  inhibition at 10 µg/mL: 100%
HeLa [4]
  inhibition at 3 µg/mL: 0%
PC-12 [6]
  inhibition at 10 µg/mL: 30%
Saccharomyces cerevisiae [7]
  Activity: inactive
HeLa [8]
  inhibition at 10 µg/mL: 42%
PC-12 [12]
  ED50: 27.52 nmol
HeLa [13]
  ED50: 27.87 nmol
L5178Y [9]
  inhibition at 3 µg/mL: 100%
PC-12 [10]
  inhibition at 3 µg/mL: 0%

## C/C(C(=O)/C=C/C(C)=C/C=C/C(C)(C)O)=C1/C(=O)C[C@H]2[C@@]3(C)CC[C@@H](O)[C@](C)(C(=O)O)[C@@H]3CC[C@]12C [GLOBOSTELLATIC ACID F]
HeLa [1]
  Activity: inactive
L5178Y [2]
  ED50: 10.36 nmol
L5178Y [3]
  inhibition at 10 µg/mL: 100%
HeLa [4]
  inhibition at 3 µg/mL: 0%
PC-12 [5]
  Activity: inactive
PC-12 [6]
  inhibition at 10 µg/mL: 0%
Saccharomyces cerevisiae [7]
  Activity: inactive
HeLa [8]
  inhibition at 10 µg/mL: 0%
L5178Y [9]
  inhibition at 3 µg/mL: 42%
PC-12 [10]
  inhibition at 3 µg/mL: 0%

## C/C(C(=O)/C=C/C(C)=C/C=C/C(C)(C)O)=C1/C(=O)C[C@H]2[C@@]3(C)CC[C@H](O)C(C)(C)[C@@H]3CC[C@]12C [GLOBOSTELLETIN]
L5178Y [2]
  ED50: 5.34 nmol
L5178Y [3]
  inhibition at 10 µg/mL: 94%
Bacillus subtilis [15]
  zone of inhibition at 5 µg/disc: 12 mm
HeLa [4]
  inhibition at 3 µg/mL: 0%
PC-12 [5]
  Activity: inactive
PC-12 [6]
  inhibition at 10 µg/mL: 0%
Saccharomyces cerevisiae [7]
  Activity: inactive
Bacillus subtilis [17]
  zone of inhibition at 10 µg/disc: 13 mm
HeLa [8]
  inhibition at 10 µg/mL: 0%
HeLa [13]
  ED50: >60 nmol
L5178Y [9]
  inhibition at 3 µg/mL: 66%
PC-12 [10]
  inhibition at 3 µg/mL: 0%

## COC(/C=C/C(C)=C/C=C/C(C)=C1/C(=O)C[C@H]2[C@@]3(C)CC[C@@H](O)[C@](C)(C(=O)O)[C@@H]3CC[C@]12C)C(C)(C)O (some centres not stated) [GLOBOSTELLATIC ACID D, G]
L5178Y [2]
  ED50: 0.39 nmol
L5178Y [3]
  inhibition at 10 µg/mL: 100%
HeLa [4]
  inhibition at 3 µg/mL: 4%
PC-12 [6]
  inhibition at 10 µg/mL: 42%
Saccharomyces cerevisiae [7]
  Activity: inactive
HeLa [8]
  inhibition at 10 µg/mL: 25%
Escherichia coli [11]
  zone of inhibition at 10 µg/disc: 10 mm
PC-12 [12]
  ED50: 30.33 nmol
HeLa [13]
  ED50: 46.69 nmol
L5178Y [9]
  inhibition at 3 µg/mL: 100%
PC-12 [10]
  inhibition at 3 µg/mL: 18%

## CCOC(/C=C/C(C)=C/C=C/C(C)=C1/C(=O)C[C@H]2[C@@]3(C)CC[C@@H](O)[C@](C)(C(=O)O)[C@@H]3CC[C@]12C)C(C)(C)O (some centres not stated) [GLOBOSTELLATIC ACID H, I]
L5178Y [2]
  ED50: 0.31 nmol
L5178Y [3]
  inhibition at 10 µg/mL: 100%
HeLa [4]
  inhibition at 3 µg/mL: 8%
PC-12 [6]
  inhibition at 10 µg/mL: 41%
Saccharomyces cerevisiae [7]
  Activity: inactive
HeLa [8]
  inhibition at 10 µg/mL: 23%
Escherichia coli [11]
  zone of inhibition at 10 µg/disc: 10 mm
PC-12 [12]
  ED50: 28.07 nmol
HeLa [13]
  ED50: 46.05 nmol
L5178Y [9]
  inhibition at 3 µg/mL: 100%
PC-12 [10]
  inhibition at 3 µg/mL: 16%
